Reference: ChEMBL document CHEMBL1828528, “Acyclic nucleoside thiophosphonates as potent inhibitors of HIV and HBV replication” (Eur J Med Chem, 2011)
The source made the active and inactive calls. The rule behind the calls is not given here.

Tests used:
HeLa = experiment: Cytotoxicity against human HeLa cells up to 200 uM; type: cell-based
How it was run: (§1)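 Uninfected confluent Vero, CrFK, HEL or HeLa cultures incubated with serial compound dilutions (up to 200 μM) for the same period as the antiviral assays. Minimal toxic concentration is the lowest giving microscopically detectable alteration of cell morphology.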

[1] = Cytotoxicity against […]-activated human PBMC on day 7 by MTT assay; type: cell-based
How it was run: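 Uninfected PHA-P-activated PBMC and H9 cells exposed to graded compound concentrations. Viability by MTT on day 7. CC50 from quadratic fit of % viability against concentration; triplicates.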

[2] = system: Human immunodeficiency virus 1; experiment: Antiviral activity against HIV1 clade A isolate 4113 infected in human H9 cells assessed as inhibition of viral replication; type: functional, organism-based; conditions: Human immunodeficiency virus 1, clade A isolate 4113, H9
How it was run: (§2)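 H9 cells infected with HIV-1 clinical isolates of clades A, B, C, D, A/E, F and G, in the presence of graded compound concentrations. EC50 is the concentration reducing viral replication by 50%.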

Human alphaherpesvirus 2 = experiment: Antiviral activity against Herpes simplex virus type 2 G infected in HEL cells assessed as inhibition of virus-induced cytopathic effect; type: functional, organism-based; conditions: Human alphaherpesvirus 2, strain G
How it was run: (§3)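 Confluent HEL cell monolayers inoculated with 100 CCID50 of virus. Compounds added after a 1–2 h adsorption period. Virus-induced cytopathic effect scored microscopically at 3 days post infection as % of untreated controls. EC50 derived from graphical plots.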

[3] = system: Human immunodeficiency virus 1; experiment: Antiviral activity against HIV1 clade C isolate 2914 infected in human H9 cells assessed as inhibition of viral replication; type: functional, organism-based; conditions: Human immunodeficiency virus 1, clade C isolate 2914, H9; how it was run: as §2
Sindbis virus = experiment: Antiviral activity against Sindbis virus infected in african green monkey Vero cells assessed as inhibition of virus-induced cytopathic effect up to 200 uM measured on day 3 post infection by microscopic analysis; type: functional, organism-based
How it was run: (§4)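 Confluent Vero cell monolayers inoculated with 100 CCID50 of virus. Compound added after 1–2 h adsorption, tested up to 200 μM. Microscopic CPE scoring on day 3 post infection versus untreated controls.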

[4] = system: Human immunodeficiency virus 1; experiment: Antiviral activity against 100 TCID50 wild-type Human immunodeficiency virus 1 3B infected in CEM cells assessed as inhibition of syncytia formation after 4 days by microscopic analysis; type: functional, organism-based; conditions: CCRF-CEM, 96 h
How it was run: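 Human CEM cells (~3 × 10^5 cells/cm3) infected with 100 CCID50/mL HIV-1 IIIB and seeded into wells holding compound dilutions. After 4 days at 37 °C, giant-cell (syncytium) formation was scored microscopically. EC50 is the concentration inhibiting syncytia formation by 50%.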

[5] = system: Human immunodeficiency virus 2; experiment: Antiviral activity against 100 TCID50 wild-type Human immunodeficiency virus type 2 ROD infected in C8166 cells assessed as inhibition of syncytia formation after 4 days by microscopic analysis; type: functional, organism-based; conditions: Human immunodeficiency virus 2, ISOLATE ROD, C8166, 96 h
[6] = Cytotoxicity against human HuH7 cells; type: cell-based; conditions: Huh-7 cells
[7] = system: Mammalian orthoreovirus 1; experiment: Antiviral activity against Reovirus 1 infected in african green monkey Vero cells assessed as inhibition of virus-induced cytopathic effect up to 200 uM measured on day 3 post infection by microscopic analysis; type: functional, organism-based; how it was run: as §4
Human alphaherpesvirus 1 = experiment: Antiviral activity against TK-deficient and ACR-resistant Herpes simplex virus type 1 KOS infected in HEL cells assessed as inhibition of virus-induced cytopathic effect; type: functional, organism-based; conditions: Human alphaherpesvirus 1, KOS; how it was run: as §3
[8] = system: Human immunodeficiency virus 1; experiment: Antiviral activity against 100 TCID50 wild type HIV1 LAI infected in human PBMC assessed as reduction in viral replication measured on day 7 post infection by reverse transcriptase activity; type: functional, organism-based; conditions: Human immunodeficiency virus 1, LAI, 168 h
How it was run: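 PHA-P-activated PBMC (1.5 × 10^5; donor cells stimulated 3 days with 1 μg/mL PHA-P plus 5 IU/mL IL-2) or H9 cells (5 × 10^5) in RPMI-1640/10% FCS. Cells pre-treated 30 min with graded compound concentrations, then infected with HIV-1 LAI (100 or 125 TCID50). Supernatant RT activity read on day 7. EC50 from quadratic fit of % inhibition; triplicates, PBMC repeated with a second donor.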

[9] = Stability of compound in presence of CEM-SS cell extract assessed as compound degradation after 24 hrs by HPLC analysis; type: physicochemical; conditions: human, read-out: Activity
How it was run: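 Compound diluted to 0.1 mM final in one of two media and incubated at 37 °C: RPMI-1640 with 10% heat-inactivated FCS, or CEM-SS cell extract (soluble proteins 3 mg/mL in 10 mM Tris-HCl pH 7.4, 140 mM KCl). Aliquots were taken over time, frozen at −80 °C, then run on C18 reverse-phase HPLC with on-line filtration, TEAB/acetonitrile gradient and 260 nm detection. Degradation products were identified by co-injection.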

[10] = system: Human immunodeficiency virus 1; experiment: Antiviral activity against HIV1 clade B isolate 2056 infected in human H9 cells assessed as inhibition of viral replication; type: functional, organism-based; conditions: Human immunodeficiency virus 1, clade B isolate 2056, H9; how it was run: as §2
[11] = Cytotoxicity against human HEL cells assessed as alteration in cellular morphology by microscopic analysis; type: cell-based; how it was run: as §1
[12] = Cytotoxicity against human HepAD38 cells; type: cell-based
Influenza A virus = experiment: Antiviral activity against influenza A virus; type: functional, organism-based
Punta Toro virus = experiment: Antiviral activity against Punta Toro virus infected in african green monkey Vero assessed as inhibition of virus-induced cytopathic effect cells up to 200 uM measured on day 3 post infection by microscopic analysis; type: functional, organism-based; how it was run: as §4
[13] = Half life of the compound in complete culture medium by HPLC analysis; type: physicochemical
How it was run: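 Compound diluted to 0.1 mM final in RPMI-1640 with 10% heat-inactivated FCS and incubated at 37 °C up to 24 h. Timed aliquots frozen at −80 °C, then analysed by reverse-phase HPLC with on-line filtration: C18 column, triethylammonium bicarbonate pH 7.5/acetonitrile gradient, detection at 260 nm. Half-life calculated.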

[14] = system: Human immunodeficiency virus 1; experiment: Antiviral activity against HIV1 clade B isolate 1722 infected in human H9 cells assessed as inhibition of viral replication; type: functional, organism-based; conditions: Human immunodeficiency virus 1, clade B isolate 1722, H9; how it was run: as §2
Human respirovirus 3 = experiment: Antiviral activity against Parainfluenza virus 3 infected in african green monkey Vero cells assessed as inhibition of virus-induced cytopathic effect up to 200 uM measured on day 3 post infection by microscopic analysis; type: functional, organism-based; how it was run: as §4
Vaccinia virus = experiment: Antiviral activity against Vaccinia virus infected in HEL cells assessed as inhibition of virus-induced cytopathic effect; type: functional, organism-based; conditions: Orthopoxvirus vaccinia; how it was run: as §3
Feline coronavirus = experiment: Antiviral activity against Feline coronavirus infected in CrFK cells assessed as inhibition of virus-induced cytopathic effect up to 200 uM measured on day 3 post infection by microscopic analysis; type: functional, organism-based
How it was run: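 Confluent CrFK cells inoculated with 100 CCID50 of virus. Compounds up to 200 μM added after 1–2 h adsorption. Cytopathic effect recorded microscopically at day 3 relative to untreated controls.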

| Compound | Activity (HeLa) | CC50 at 7 day [1] [µM] | EC50 [2] [µM] | EC50 (Human alphaherpesvirus 2) [µM] | EC50 [3] [µM] | inhibition (Sindbis virus) | EC50 [4] [µM] | EC50 [5] [µM] | CC50 [6] [µM] | inhibition [7] | EC50 (Human alphaherpesvirus 1) [µM] | EC50 [8] [µM] | metabolised at 24 h [9] [%] | EC50 [10] [µM] | MCC [11] [µM] | CC50 [12] [µM] | Activity (Influenza A virus) | inhibition (Punta Toro virus) | half-life [13] [h] | EC50 [14] [µM] | other results |
| --- | --- | --- | --- | --- | --- | --- | --- | --- | --- | --- | --- | --- | --- | --- | --- | --- | --- | --- | --- | --- | --- |
| C[C@H](Cn1cnc2c(N)ncnc21)OCP(=O)([O-])[S-].[Na+].[Na+] (stereo partly specified) | Non-toxic | > 100 | 4.49 | 48 | 0.38 | inactive | 14 | 7.9 | > 150 | inactive | 80 | 4.2 | < 1 | 0.45 | > 200 | > 150 | inactive | inactive | > 24 | 0.51 | inhibition (Human respirovirus 3): inactive; EC50 (Vaccinia virus): 80 µM; inhibition (Feline coronavirus): inactive |
| Nc1ncnc2c1ncn2CCOCP(=O)([O-])[S-].[Na+].[Na+] (stereo unspecified) | Non-toxic | > 30 | 1.64 | 24 | 0.49 | inactive | 16 | 23 | > 150 | inactive | 24 | 14 | < 1 | 3.41 | > 200 | > 150 | inactive | inactive | > 24 | 2.8 | inhibition (Human respirovirus 3): inactive; EC50 (Vaccinia virus): 84 µM; inhibition (Feline coronavirus): inactive |
